Format in all cases: functional
Holding throughout (settings): read-out: Activity

The test system of assay [1] is A498. The assay can be described thus: Growth inhibition of human A498 cells assessed as cell growth at 10 uM incubated for 48 hrs by sulforhodamine B assay relative to control. The essentials: (§1)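 NCI Developmental Therapeutics Program NCI60 panel. Compounds that were active in the 10 µM one-dose screen went on to dose–response testing. Growth at each concentration is expressed relative to untreated control (100%). GI50 (concentration giving 50% of maximal inhibition of proliferation) and TGI (concentration giving total growth inhibition) were derived from the curves.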

Assay [2] concerns HCT-116. In words: Growth inhibition of human HCT-116 cells assessed as cell growth at 10 uM incubated for 48 hrs by sulforhodamine B assay relative to control. The essentials: (§2)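 Submitted to the NCI Developmental Therapeutics Program for the NCI60 human tumour cell line panel. First screen at a single 10 µM concentration. Read-out is growth relative to untreated control cells set at 100%.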

For assay [3], the system named is SN12C. The assay can be described thus: Growth inhibition of human SN12C cells assessed as cell growth at 10 uM incubated for 48 hrs by sulforhodamine B assay relative to control. In outline: (§3)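 Run by the NCI Developmental Therapeutics Program as part of its 60-line human tumour panel. Each compound tested at a single 10 µM dose. Growth expressed as % relative to untreated control cells (100%).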

The subject of assay [4] is SNB-75. In words: Growth inhibition of human SNB-75 cells assessed as cell growth at 10 uM incubated for 48 hrs by sulforhodamine B assay relative to control. The essentials: as §3
In assay [5] the test system is SNB-19. The assay can be described thus: Growth inhibition of human SNB-19 cells assessed as cell growth at 10 uM incubated for 48 hrs by sulforhodamine B assay relative to control. In outline:
as §3

In assay [6] the test system is NCI-H226. The assay can be described thus: Growth inhibition of human NCI-H226 cells assessed as cell growth at 10 uM incubated for 48 hrs by sulforhodamine B assay relative to control. The essentials:
as §2

In assay [7] the test system is RXF 393. The assay can be described thus: Growth inhibition of human RXF 393 cells assessed as cell growth at 10 uM incubated for 48 hrs by sulforhodamine B assay relative to control. In outline:
as §3

For assay [8], the system named is HOP-62. The assay can be described thus: Growth inhibition of human HOP-62 cells assessed as cell growth at 10 uM incubated for 48 hrs by sulforhodamine B assay relative to control. The essentials:
as §2

Assay [9] concerns Malme-3M. In words: Growth inhibition of human Malme-3M cells assessed as cell growth at 10 uM incubated for 48 hrs by sulforhodamine B assay relative to control. The essentials: as §2
Assay [10] deals with HCT-15. In words: Growth inhibition of human HCT-15 cells assessed as cell growth at 10 uM incubated for 48 hrs by sulforhodamine B assay relative to control. In outline: as §2
Assay [11] has as its system UACC-257. The assay can be described thus: Growth inhibition of human UACC-257 cells assessed as cell growth at 10 uM incubated for 48 hrs by sulforhodamine B assay relative to control. The essentials:
as §3

The test system of assay [12] is SK-MEL-5. In words: Growth inhibition of human SK-MEL-5 cells assessed as cell growth at 10 uM incubated for 48 hrs by sulforhodamine B assay relative to control. In outline:
as §3

Assay [13] concerns 786-0. In words: Growth inhibition of human 786-0 cells assessed as cell growth at 10 uM incubated for 48 hrs by sulforhodamine B assay relative to control. In outline:
as §1

In assay [14] the test system is MOLT-4. The assay can be described thus: Growth inhibition of human MOLT-4 cells assessed as cell growth at 10 uM incubated for 48 hrs by sulforhodamine B assay relative to control. The essentials: as §2
For assay [15], the system named is NCI-H460. The assay can be described thus: Growth inhibition of human NCI-H460 cells assessed as cell growth at 10 uM incubated for 48 hrs by sulforhodamine B assay relative to control. In outline:
as §2

The subject of assay [16] is UO-31. The assay can be described thus: Growth inhibition of human UO-31 cells assessed as cell growth at 10 uM incubated for 48 hrs by sulforhodamine B assay relative to control. The essentials: as §3
For assay [17], the system named is M14. In words: Growth inhibition of human M14 cells assessed as cell growth at 10 uM incubated for 48 hrs by sulforhodamine B assay relative to control. The essentials:
as §2

The test system of assay [18] is CAKI-1. In words: Growth inhibition of human CAKI-1 cells assessed as cell growth at 10 uM incubated for 48 hrs by sulforhodamine B assay relative to control. The essentials:
as §1

Assay [19] concerns KM12. In words: Growth inhibition of human KM12 cells assessed as cell growth at 10 uM incubated for 48 hrs by sulforhodamine B assay relative to control. The essentials: as §2
For assay [20], the system named is SR. The assay can be described thus: Growth inhibition of human SR cells assessed as cell growth at 10 uM incubated for 48 hrs by sulforhodamine B assay relative to control. In outline:
as §3

For assay [21], the system named is NCI-H522. The assay can be described thus: Growth inhibition of human NCI-H522 cells assessed as cell growth at 10 uM incubated for 48 hrs by sulforhodamine B assay relative to control. In outline: as §2
The test system of assay [22] is SK-MEL-2. In words: Growth inhibition of human SK-MEL-2 cells assessed as cell growth at 10 uM incubated for 48 hrs by sulforhodamine B assay relative to control. In outline: as §3
For assay [23], the system named is TK-10. In words: Growth inhibition of human TK-10 cells assessed as cell growth at 10 uM incubated for 48 hrs by sulforhodamine B assay relative to control. The essentials: as §3

With `COc1ccc(-c2ccn(S(=O)(=O)c3ccc(C)cc3)n2)cc1`, the growth at 10 µM in assay [1] worked out at 63.2%; in assay [2], 73.5%; in assay [3], 86.9%; in [4], 92.5%; in [5], 94.5%; in assay [6], 68.5%. The growth at 10 µM in assay [7] came out at 86.3%; in [8], 108%; in assay [9], 88.4%; in assay [10], 84.2%; in assay [11], 79.9%; in assay [12] it was 68.3%. The growth at 10 µM was found to be 83% in assay [13]; 95.2% in [14]; 81% in assay [15]; 75.9% in assay [16]; 90% in [17]; 69.5% in assay [18]. Also, the figures for the growth at 10 µM in [19] and in [20] were 89.7% and 79.2%, respectively.

On to `CC(=O)Nc1ccc(S(=O)(=O)n2ccc(-c3ccc4c(c3)CCC(C)(C)O4)n2)cc1`, for which the growth at 10 µM in [21] was 54%; in [22], 53.5%; in assay [1], 21.9%; in assay [2], 29.9%; in assay [3] it was 89%; in assay [4], 81.5%. Moreover, the growth at 10 µM in assay [5] worked out at 73.3%; in assay [6], 52.4%; in [8] it was 94.4%; in [9], 82.5%; in assay [10], 59.3%; in [11], 46%. The growth at 10 µM in assay [12] is 26.3%; in assay [13], 79.8%; in assay [14] it was 50.7%; in assay [23] it was 55.1%; in [15], 41.4%; in [16], 67.9%. Further, the growth at 10 µM in assay [17] was found to be 64.7%; in assay [18] it was 48.8%; in assay [19], 67.4%; in [20] it was 56.4%.

For the compound `COc1ccc(S(=O)(=O)n2ccc(-c3ccc(OC(C)C)cc3)n2)cc1`, the growth at 10 µM in assay [1] stood at 48.5%; in assay [2], 79%; in assay [3] it was 90.6%; in assay [4] it was 96.9%; in assay [5], 100%; in [6], 78.8%. For the same compound, the growth at 10 µM in assay [7] turned out to be 100%; in assay [8], 126%; in assay [9] it was 107%; in assay [10] it was 87.6%; in assay [11], 99.2%; in assay [12], 91.9%. The growth at 10 µM stood at 81.1% in [13]; 86.9% in [14]; 84.5% in [15]; 76.4% in assay [16]; 84.5% in assay [17]; 66% in assay [18]. Also, the growth at 10 µM is 92% in assay [19] and 75.7% in [20].

As to `CC1(C)CCc2cc(-c3ccn(S(=O)(=O)c4ccc(C(F)(F)F)cc4)n3)ccc2O1`, the growth at 10 µM in assay [1] was determined as 74.2%; in [2], 80.6%; in assay [3], 97.3%; in assay [4], 93.5%; in [5], 113%; in [6] it was 75.6%. Also, the growth at 10 µM in assay [7] came to 84.2%; in [8], 119%; in assay [9], 97.3%; in [10] it was 87.4%; in assay [11], 86.8%; in assay [12] it was 90.7%. Also, the growth at 10 µM in assay [13] turned out to be 82.5%; in [14], 78.7%; in assay [15], 92%; in assay [16], 80.2%; in assay [17], 92.5%; in [18], 76.7%. For the same compound, the growth at 10 µM stood at 98% in [19] and 69.8% in assay [20].

With `Cc1cc(C)cc(S(=O)(=O)n2ccc(-c3ccc4c(c3)CCC(C)(C)O4)n2)c1`, the growth at 10 µM amounted to 63% in assay [1]; 77.8% in [2]; 88% in assay [3]; 87.2% in assay [4]; 94.6% in assay [5]; 66.8% in assay [6]. In addition, the growth at 10 µM in assay [7] was determined as 77.3%; in [8] it was 116%; in assay [9], 82.9%; in assay [10] it was 82.3%; in assay [11] it was 89.6%; in assay [12], 82.9%. Besides, the growth at 10 µM in assay [13] was found to be 82.8%; in [14] it was 91.4%; in assay [15] it was 84.4%; in [16] it was 75%; in assay [17] it was 82.7%; in [18], 72.5%. Besides, the figures for the growth at 10 µM in assay [19] and in assay [20] were 82.7% and 76.5%, respectively.

As to `CC1(C)CCc2cc(-c3ccn(S(=O)(=O)c4ccccc4)n3)ccc2O1`, the growth at 10 µM is 65.4% in assay [1]; 62.7% in assay [2]; 98.8% in assay [3]; 78.9% in [4]; 94.1% in assay [5]; 69.7% in [6]. Moreover, the growth at 10 µM in assay [7] is 81.7%; in assay [8], 108%; in assay [9], 99.3%; in assay [10] it was 64.9%; in assay [11], 82.7%; in [12] it was 75.7%. In addition, the growth at 10 µM was 74.5% in [13]; 61.5% in assay [14]; 72.8% in [15]; 63.6% in assay [16]; 61% in [17]; 62.9% in assay [18]. For the same compound, the growth at 10 µM in [19] is 71.5%; in [20], 56.7%.

Regarding `COc1ccc(-c2ccn(S(=O)(=O)c3ccc(OC)cc3)n2)cc1`, the growth at 10 µM in [1] came out at 50.2%; in assay [2], 60.3%; in [3], 92.4%; in assay [4] it was 88.9%; in assay [5], 96.8%; in assay [6] it was 70.9%. The growth at 10 µM was 88.7% in assay [7]; 101% in assay [8]; 112% in [9]; 83% in assay [10]; 86.2% in assay [11]; 79.9% in assay [12]. Moreover, the growth at 10 µM in [13] was found to be 80.2%; in assay [14], 73.2%; in assay [15] it was 75%; in [16] it was 72%; in assay [17], 74%; in assay [18], 66.2%. The growth at 10 µM was determined as 88.4% in assay [19] and 57.8% in assay [20].

The record behind these values is ChEMBL document CHEMBL4715736, “Identification of anticancer agents based on the thieno[2,3-b]pyridine and 1H-pyrazole molecular scaffolds” (2016).
